The source made the active and inactive calls.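 Rule for the calls: active = EC50 for reversing nicotinamide-shortened yeast lifespan at or below a set limit; inactive = EC50 above that limit.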

For this assay, the system named is S. cerevisiae DeaD BB579, nicotinamide rescue growth, OD615 48 h. Nature of the assay: BB579 yeast growth restoration under nicotinamide – S. cerevisiae, yeast lifespan extension project, dose response (AID 809). The method, boiled down:
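Assay system: Saccharomyces cerevisiae DeaD strain BB579, log-phase cells; Medium: CSMM-D glucose restrictive medium; Dosing: compounds from 0.078 to 10 µM final, 0.5% DMSO; Times: 4 h pre-incubation, 48 h exposure at 30 °C; Technique: optical density at 615 nm (absorbance); Evaluation: culture saturation density reflecting mother-cell replicative lifespan.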
Broadly, the EC50 is the midpoint of the concentration-response curve. For `Fc1cccc2sc(Nc3nnc(-c4ccccc4)o3)nc12`, the EC50 was 3.02 µM. `CCCCOC(=O)CSc1nc2c(c(=O)[nH]c(=O)n2C)n1C/C=C(\C)Cl`: the EC50 was > 10 µM (inactive). As to `COc1ccccc1CNC(=O)C(CCSC)NS(=O)(=O)c1ccc2c(c1)oc(=O)n2C` (centres undefined), the EC50 was > 10 µM (inactive). Consider `Oc1ccc2ccccc2c1/C=N/c1nccs1`, for which the concentration giving a half-maximal response (EC50) is 6.59 µM. As for `Cc1ccc2[nH]c(=O)c(CN(CCO)Cc3nnnn3CCc3ccccc3)cc2c1`, the EC50 was > 10 µM (inactive). For the molecule `CCCCC1C(=O)CC[C@H]2[C@@H]1CC(=O)[C@@H]2C/C=C\CCCC(=O)O` (some centres undefined), the EC50 is 8.1 µM. As for `O=C(NCC1CCCO1)c1c(O)c2ccccc2[nH]c1=O` (centres undefined), the EC50 is > 10 µM (inactive). `O=C1CC(c2ccc(F)cc2)CC(O)=C1C=NCCN1CCN(C(=O)Nc2ccccc2)CC1` (centres undefined): the EC50 was 7.09 µM. As to `O=C1c2ccccc2-c2onc3c(Oc4ccccc4)cc(O)c1c23`, the EC50 was 6.05 µM. In the case of `COc1ccc(OC)c(C2C(C(C)=O)=C(O)C(=O)N2Cc2cccnc2)c1` (centres undefined), the EC50 is > 10 µM (inactive). Consider `Cc1ccc(C(=O)c2no[n+]([O-])c2C(=O)c2ccc(C)cc2)cc1`, for which the EC50 is > 10 µM (inactive).

Regarding `CCCCn1c(NS(=O)(=O)c2ccc(C)cc2)c(C(=O)OCC)c2nc3ccccc3nc21`, the EC50 was > 10 µM (inactive). For `CC1(C)CC(=O)C(C(=O)Cc2ccccc2[N+](=O)[O-])C(=O)C1`, the EC50 was 4.3 µM. As for `COC(=O)C1=C(C(=O)OC)C(c2cc(Br)ccc2O)c2sc(=O)[nH]c2S1` (centres undefined), the EC50 was 4.75 µM. In the case of `CCOC(=O)C1=C(C)Nc2nc(=S)[nH]n2C1c1ccc(Cl)cc1` (centres undefined), the EC50 is 5.46 µM. The result for `COC(=O)C1=C(C(=O)OC)C(c2ccccc2O)c2sc(=O)[nH]c2S1` (centres undefined) reads 5.38 µM. With `COCCCN(C(=S)Nc1cc(Cl)cc(Cl)c1)C(C)c1ccncc1` (centres undefined), the EC50 is > 10 µM (inactive). Regarding `O=C1C=CCC(/C=C/c2ccccc2)O1` (centres undefined), the EC50 is > 10 µM (inactive). For the molecule `COC(=O)CSc1ncccc1-c1nc2ccccc2[nH]1`, the EC50 is > 10 µM (inactive). In the case of `CCSc1nnc(NC(=O)CSc2nc(C)cc(C)n2)s1`, the EC50 is > 10 µM (inactive). The result for `COc1ccc(C2CC23N=C(c2ccccc2)OC3=O)cc1` (centres undefined) reads > 10 µM (inactive); that for `Cc1ccc(S(=O)(=O)C(C#N)c2nc3ccccc3nc2N2CCCC2)cc1` (centres undefined), > 10 µM (inactive); that for `O=C1c2ccccc2NC(c2ccc(Cl)cc2Cl)N1O` (centres undefined), 6.33 µM.

Turning to `CC(C)n1c(=O)c2c(O)cc(=O)oc2c2ccccc21`, the EC50 is 0.63 µM. As to `CC[n+]1ccc(C[n+]2ccccc2)c2ccccc21`, the EC50 is > 10 µM (inactive). The result for `CCn1c(/C=N/c2nc3ccccc3n2C)nc2ccccc21` reads > 10 µM (inactive). Regarding `CC1(C)CC2c3cccc(C(=O)O)c3C(=O)N2c2c1ccc1ccccc21` (centres undefined), the EC50 is 2.84 µM. In the case of `COCCCNc1c2c3c(cccc3[nH]c1=O)C(=O)c1ccccc1-2` it was 7.85 µM. Regarding `COc1ccc(-c2cc(C(F)(F)F)nc(S(C)(=O)=O)n2)cc1`, the concentration for a half-maximal effect (EC50) was 6.1 µM. As to `CS(=O)(=O)c1nc(-c2ccccc2)cc(C(F)(F)F)n1`, the EC50 is 3.32 µM. Turning to `CCc1ccc(CC2S/C(=C(\C#N)C(C)=O)NC2=O)cc1` (centres undefined), the EC50 was > 10 µM (inactive). In the case of `Cc1c(NC(=O)C(=O)/C=C(\O)c2ccc(Cl)cc2)c(=O)n(-c2ccccc2)n1C` it was 3.19 µM; in that of `O=C(CCl)c1ccc(Cc2ncc(C(F)(F)F)cc2Cl)s1`, 3.83 µM; in that of `C=CCN(CC=C)c1nc2ccccc2nc1C(C#N)C(=O)OC(C)C` (centres undefined), > 10 µM (inactive).

As to `CC(C)(C)OC(=O)[C@H]1[C@H](c2ccc([N+](=O)[O-])cc2)C2(C(=O)c3ccccc3C2=O)C2c3ccccc3C=NN21` (some centres undefined), the EC50 is 8.16 µM. Turning to `Cc1ccc(-c2nc3ccc(Cl)cc3n2OC(=O)N(C)C)cc1`, the EC50 is > 10 µM (inactive). In the case of `CC(C)c1nnc(NC(=O)c2c(O)c3cccc4c3n(c2=O)CCC4)s1`, the 50% effective concentration (EC50) was 4.31 µM. The result for `CCOC(=O)C1Cc2cc3c(cc2C1=O)CC(C(=O)OCC)C3=O` (centres undefined) reads 5.89 µM; that for `Cc1ccc(C(=O)NNC(=S)NC(=O)c2ccc(Cl)cc2)cc1`, 6.78 µM. As to `CCOc1cc(Br)c(Br)c(C=Nc2ccc(NC(C)=O)cc2)c1O`, the EC50 is 5.03 µM. With `Nn1c(-c2ccccn2)nnc1-c1ccccn1`, the EC50 was > 10 µM (inactive). Consider `COc1ccc(CNC(=O)c2c(O)c3cccc4c3n(c2=O)CCC4)cc1`, for which the EC50 was > 10 µM (inactive). On to `Cc1cc(C)nc(SCc2cc(=O)c(OC(=O)c3ccc(Br)o3)co2)n1`, for which the concentration for a half-maximal effect (EC50) is 3.26 µM.

Take `COC(=O)CCS(=O)(=O)c1nc(-c2ccccc2)cc(C(F)(F)F)n1`: the EC50 is 1.99 µM. For `CCCCCCN1CC(C(=O)OCC)C(=O)C1=O` (centres undefined), the 50% effective concentration (EC50) was 4.74 µM.

`CC1CCc2cc(F)cc3c(O)c(C(=O)NCc4ccco4)c(=O)n1c23` (centres undefined): the EC50 was > 10 µM (inactive).

For `CN(C)/C=C(/C(=O)c1ccc(Cl)cc1Cl)S(=O)(=O)c1ccccc1`, the EC50 was 5.3 µM. Turning to `CC1=NN(c2ccc(C(F)(F)F)cn2)C(=O)C1`, the EC50 was > 10 µM (inactive).

For `O=C(NC(=S)NNS(=O)(=O)c1ccccc1)c1ccc([N+](=O)[O-])cc1`, the EC50 is > 10 µM (inactive). Regarding `O=C(c1c[nH]c(C(=O)C(Cl)(Cl)Cl)c1)c1ccccc1Cl`, the concentration for a half-maximal effect (EC50) is 8.53 µM. On to `CC(C)(C)C1CCc2[nH]nc(C(=O)O)c2C1` (centres undefined), for which the EC50 is 1.2 µM. In the case of `CC[n+]1c(/C=C2\C=C(C)CC(C)(C)C2)sc2ccccc21` it was > 10 µM (inactive); in that of `CCOc1ccc(NCc2nc3ccccc3n2CCOc2ccccc2)cc1`, 3.28 µM; in that of `CCCc1[nH]nc2c1C(c1ccc(Br)s1)C(C#N)=C(N)O2` (centres undefined), 6.56 µM. Turning to `O=C(NNC1=Nc2cccc3cccc1c23)c1ccccc1Br`, the EC50 was > 10 µM (inactive). `CCCCn1c(=O)c2c(O)cc(=O)oc2c2ccccc21`: the half-maximal effective concentration (EC50) is 5.94 µM. Take `Cc1c(O)c(S(=O)c2ccccc2)c(=O)n(-c2ccccc2)c1-c1ccccc1` (centres undefined): the EC50 was 4.32 µM.

With `COc1cc(OC)cc(-c2nc3ccccc3c(=O)n2OC(=O)c2ccccc2C)c1`, the EC50 is > 10 µM (inactive).

With `O=C1/C(=N/n2cnnc2)c2ccccc2N1Cc1ccccc1`, the EC50 was 9.61 µM.

Consider `Cc1ccc(N(C(=O)CS(=O)CC(=O)Nc2ccc(F)cc2)C(C(=O)NC2CCCCC2)c2ccco2)cc1` (centres undefined), for which the EC50 was > 10 µM (inactive). The result for `COC(=O)C(=O)/C=C(\O)c1ccc(C)cc1` reads 5.88 µM; that for `CCOC(=O)c1nnn(-c2nonc2N)c1CN1CCc2ccccc2C1`, 9.77 µM. `COc1ccccc1-c1c(C)oc2cc(OC(=O)c3ccco3)ccc2c1=O`: the EC50 is > 10 µM (inactive). As for `CCCC(=O)C1C(=O)CC(CC(C)SCC)CC1=O` (centres undefined), the EC50 was 2.33 µM. With `CCn1c(=O)c2c(O)cc(=O)oc2c2ccccc21`, the half-maximal effective concentration (EC50) was less than 0.078 µM.

For the molecule `Cc1ccc2nc(N3C(=O)C(O)=C(C(=O)c4ccco4)C3c3cccs3)sc2c1` (centres undefined), the half-maximal effective concentration (EC50) is 6.68 µM. For the molecule `C/C(=N\NC(=O)c1cccc(Cl)c1)C1C(=O)c2ccccc2C1=O`, the EC50 is > 10 µM (inactive). As to `CCc1ccc2c(c1)CCCN2C(=O)c1ccccc1C(=O)O`, the EC50 was 9.34 µM.

Consider `C=C(C(=O)c1ccccc1)C(CC(=O)c1ccccc1)c1ccccc1` (centres undefined), for which the EC50 was 8.08 µM.

`Cc1[nH]nc2nc3c(c(OC(=O)c4ccccc4)c12)c(=O)n(C)c(=O)n3C`: the concentration for a half-maximal effect (EC50) is 1.75 µM. Take `CCCn1[nH]cc(SC)c(=O)c1=O`: the EC50 was 8.67 µM. Turning to `CC(C)c1ccc(C2=C(O)c3ccccc3C(=O)C2=O)cc1`, the EC50 was > 10 µM (inactive).

Take `Cc1nc2c(=O)n(C)c(=O)n(C)c2nc1Cl`: the concentration for a half-maximal effect (EC50) is 1.72 µM. Turning to `CCCc1nc2c(c(=O)c3ccccc3n2C)c(=O)n1C1CCCCCC1`, the EC50 was > 10 µM (inactive). As for `CC(C)Cc1nn2c(=O)cc(O)nc2s1`, the EC50 is 8.79 µM.

As to `O=C(c1ccc(F)cc1)C(CN1CCOCC1)c1ccccc1` (centres undefined), the EC50 was 1.12 µM.

Take `Cc1cc(C)c(S(=O)(=O)c2ccccc2)c(OC(=O)c2ccc(Cl)cc2Cl)n1`: the half-maximal effective concentration (EC50) was 7.48 µM.

Consider `O=C(Cn1nc(Cl)nc1Cl)c1cc2ccccc2oc1=O`, for which the EC50 is > 10 µM (inactive).

For the molecule `CCCCN(CCCC)c1ccc(C(=O)c2ccccc2C(=O)O)c(O)c1`, the half-maximal effective concentration (EC50) was 6.81 µM. As for `O=C(c1ccccc1)c1nc2ccccc2[nH]c1=O`, the EC50 was > 10 µM (inactive). On to `Fc1cccc2sc(Nc3nnc(-c4ccco4)o3)nc12`, for which the EC50 was 0.24 µM. As for `CC1(C)CC(=O)c2sc(NS(C)(=O)=O)nc2C1`, the EC50 is > 10 µM (inactive).

Consider `CCc1c(C)c(C#N)c2nc3ccccc3n2c1Cl`, for which the EC50 was > 10 µM (inactive). Consider `CSC1=NSC2=NC(=O)/C(=C\c3cccs3)C(=N)N12`, for which the EC50 is 3.28 µM. The result for `COc1cccc(C2CC3C(=O)C=CC2N3Cc2ccccc2)c1` (centres undefined) reads 6.1 µM; that for `Cc1ccc(Oc2nc3ccccc3n3c(C)nnc23)c(C)c1`, > 10 µM (inactive).

As for `COc1ccc(C(C)NC(=O)c2ccccc2)cc1` (centres undefined), the EC50 is > 10 µM (inactive). As for `CN1C(=O)NC(c2ccc(O)cc2)C(C(=O)c2cccs2)C1(O)C(F)(F)F` (centres undefined), the EC50 was > 10 µM (inactive). On to `CCOC(=O)/C(=C/c1ccc(OC(=O)c2ccccc2)cc1)C(C)=O`, for which the EC50 is 4.96 µM.

Take `O=C(O)CCCCCN1C(=O)/C(=C\c2ccncc2)SC1=S`: the EC50 was > 10 µM (inactive).

In the case of `O=C1Nc2ccccc2C12OCC1(CO2)COC2(OC1)C(=O)Nc1ccccc12` (centres undefined), the EC50 is > 10 µM (inactive). For `Cc1cc(C)n2cc(CSc3nnc(N)s3)nc2n1`, the EC50 is > 10 µM (inactive).

`COc1cc(/C=c2\sc3nc(-c4ccncc4)nn3c2=O)ccc1OC(C)=O`: the EC50 was > 10 µM (inactive). As for `C=CCn1c(-c2ccc(OC)cc2)csc1=Nc1c(C)n(C)n(-c2ccccc2)c1=O`, the EC50 is > 10 µM (inactive).

(Values after PubChem BioAssay AID809 (SRMLSC, 2007).)
